Experimental data taken from PubChem BioAssay AID624466 (The Scripps Research Institute Molecular Screening Center, 2012).
About 5,400 (1.5%) of roughly 360,000 compounds were called active. This is one part of a sample in which actives are shown more often than they occur. Unmarked numbers belong to inactive results.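 The calls were made as follows: active = inhibition above a per-plate cutoff, the mean inhibition of test compounds on that plate plus 3 SD (cut at about 49% in these data); inactive = the rest.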

What follows are compounds tested against Trace amine-associated receptor 1 (Homo sapiens) (UniProt Q96RJ0) (assay: blockers of beta-PEA-driven TAAR1 calcium signal – Fluo-8 calcium fluorescence, CHO RD-HGA16 cells, primary screen (AID 624466;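 also: 0% = DMSO plus EC80 beta-PEA response and 100% = DMSO alone without agonist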)). Conditions: CHO RD-HGA16 TAAR1, Fluo-8 calcium fluorescence, antagonist; at 3 µM; stronger effect = higher value.
Chain of Trace amine-associated receptor 1 (Homo sapiens) (Q96RJ0 whole entry, looked up): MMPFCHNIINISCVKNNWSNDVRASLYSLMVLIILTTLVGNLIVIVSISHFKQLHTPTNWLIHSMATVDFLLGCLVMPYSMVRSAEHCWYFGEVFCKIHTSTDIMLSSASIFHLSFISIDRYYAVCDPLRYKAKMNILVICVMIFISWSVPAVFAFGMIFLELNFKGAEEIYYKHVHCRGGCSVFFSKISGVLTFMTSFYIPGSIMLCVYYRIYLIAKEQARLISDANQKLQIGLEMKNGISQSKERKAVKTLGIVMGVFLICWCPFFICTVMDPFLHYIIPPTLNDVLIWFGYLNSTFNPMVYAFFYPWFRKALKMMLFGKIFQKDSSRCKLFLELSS
Outline: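 System: CHO RD-HGA16 cells bearing hTAAR1. Reagent: EC80 β-phenethylamine stimulus. Schedule: seeding 17-24 h prior, 75-min 37 °C, 30-min RT dye loading. Signal: Fluo-8 intracellular calcium dye fluorescence, real-time kinetic reads. Read-out: % inhibition from peak post-agonist over basal fluorescence ratio. Benchmarks: vehicle wells and EC80 agonist wells. Replicates: n of 1.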

Row | SMILES | inhibition
1 | Nc1nnc(SCC(=O)Nc2ccc3nc(SCC(=O)Nc4ccccc4)sc3c2)s1 | 48.9% (active)
2 | CCCCNC(=O)CSc1nc2ccc(NC(=O)CSc3nnc(N)s3)cc2s1 | 14.2%
3 | O=c1c2cc(-c3ccccc3)sc2nc2n1N=C(c1cccs1)CS2 | -11.2%
4 | CCOC(=O)C(C)N(c1ccccc1Cl)S(C)(=O)=O (centres undefined) | -3.03%
5 | O=C(CCc1ccccc1)NNC(=O)COc1ccc(Cl)cc1 | -2.05%
6 | O=C1/C(=C/c2cccs2)SC(=S)N1C1CCS(=O)(=O)C1 (centres undefined) | -5.52%
7 | COc1cc(OC)c(C(=O)NNC(=O)c2ccc(NS(=O)(=O)c3cccs3)cc2)cc1OC | -17.5%
8 | C[C@H](O)[C@@H]1C(=O)N2CCc3c([nH]c4c(-c5ccc6c(c5)OCO6)cccc34)[C@@H]2C[C@@H]1N(C)C(=O)c1ccco1 | 60.8% (active)
9 | NS(=O)(=O)c1ccc(NC(=O)COC(=O)c2c3c(nc4ccccc24)/C(=C\c2ccc4c(c2)OCO4)CCC3)cc1 | 6.15%
10 | CS(=O)(=O)c1ccc(-c2nnn(CC(=O)Nc3ccc4c(c3)OCCO4)n2)cc1 | 21%
11 | Cc1cc(=O)[nH]c2nnnn12 | -7.21%
12 | CC(=O)N1C[C@@H](CO)[C@@H](N(C)C(=O)C(C)(C)C)C[C@H]1c1ccccc1Br | -17.9%
13 | Cc1cc(C)cc(N(CC(=O)NCC2CCCO2)S(=O)(=O)c2c(C)noc2C)c1 (centres undefined) | -14.5%
14 | O=C(NNC(=S)NCc1ccccc1)c1ccc(OC(F)F)cc1 | -12.5%
15 | O=C(Nc1ccc(S(=O)(=O)N2CCCCCC2)cc1)c1c(F)cccc1F | -11.6%
16 | Cc1ccc2cccc(OCCCOc3ccccc3CO)c2n1 | 49.6% (active)
17 | C/C(=N\Nc1nc(Nc2ccccc2)nc(N2CCOCC2)n1)c1cccs1 | 9.62%
18 | Cc1cc(C)c([N+](=O)[O-])cc1-c1ccc(/C=N/NC(=O)c2nonc2N)o1 | 52% (active)
19 | O=C1CCN(Cc2ccccc2)CCN1[C@H](CSc1ccccc1)c1ccccc1 | 15.6%
20 | CC(=O)c1ccccc1OCc1ccc(C(=O)c2ccccc2)cc1 | 71.8% (active)
21 | Cn1nccc1C(=O)NC1CCCc2c1cnn2-c1ccc(F)cc1F (centres undefined) | 4.98%
22 | CCC(c1nnnn1-c1ccc2c(c1)OCCO2)N1CCN(c2ccc(C(F)(F)F)cn2)CC1 (centres undefined) | 24.4%
23 | COc1ccccc1CCn1cnc(-c2ccccc2)c1C(C)C | 20%

Row | SMILES | inhibition
24 | Cc1cc(C)c(S(=O)(=O)NN=C2c3ccccc3[C@H]3Cc4csc[n+]4[C@@H]23)c(C)c1 | 6.84%
25 | CCOCCn1c(-c2ccccc2)nc2ccccc21 | -32.8%
26 | CCOc1ccccc1CN1CCN(C2CCC2)CC1CCO (centres undefined) | 6.95%
27 | CC(=O)c1ccc(S(=O)(=O)NCC2CCN(C(=O)C(=O)c3cccs3)CC2)cc1 | -6.62%
28 | Cc1ccc(CNC(=O)CCNS(=O)(=O)c2ccc(Br)s2)cc1 | 5.04%
29 | Cc1ccc(S(=O)(=O)N2CC3C(=O)C[C@@H](c4ccccc4Cl)N(S(=O)(=O)c4ccc(C)cc4)C3CC2c2ccccc2)cc1 (some centres undefined) | 2.68%
30 | COc1ccc(-c2cc(C(=O)N(C)Cc3ccc(OC)c(OC)c3OC)c3ccccc3n2)cc1OC | 78.5% (active)
31 | Cc1cccc(C)c1NC(=O)COC(=O)c1c(C)nn(-c2ccccc2)c1C | -6.4%
32 | COC(=O)[C@]1(Cc2ccccc2)NC=C(C(=O)c2ccccc2)[C@@H]1c1cccc(OC)c1 | -1.81%
33 | COc1ccc(C(=O)C(C)OC(=O)c2cccc(S(=O)(=O)Nc3c(C)n(C)n(-c4ccccc4)c3=O)c2)cc1 (centres undefined) | -15.1%
34 | COc1cccc(Cn2cc(/C=N/NC(=O)c3cc(O)cc(O)c3)c3ccccc32)c1 | -11.8%
35 | CC(c1ccccc1)n1c(NCCCn2ccnc2)nc2c1c(=O)[nH]c(=O)n2C (centres undefined) | 10.8%
36 | COc1ccc(-c2ccc(CN3C(CC(C)C)C(=O)N(Cc4cn(CC5CCCCC5)nn4)CCS3(=O)=O)cc2)cn1 (centres undefined) | -9.27%
37 | O=C(NCc1cccnc1)c1ccc2nc([C@@H]3O[C@H](CO)[C@H](O)[C@H](O)[C@H]3O)[nH]c2c1 | 1.36%
38 | CC(=O)Nc1cccc(OCC(=O)/C=C2\N(C)c3ccccc3C2(C)C)c1 | 32.4%
39 | CN(CC(=O)Nc1c(Cl)cccc1Cl)C(=O)CNC(=O)C1CCCCC1 | -8.13%
40 | O=C(Cc1ccccc1)Nc1c(Cl)ccc2nsnc12 | 3.32%
41 | NC(=O)COc1ccc(/C=N/NC(=O)C2CCCN2S(=O)(=O)c2ccc(Cl)cc2)cc1 (centres undefined) | 15.8%
42 | O=C(NNC(=S)Nc1ccc(Br)cc1Cl)c1ccco1 | -2.77%
43 | CC(=O)Nc1cccc(NC(=O)c2ccc3c(c2)CCN3S(C)(=O)=O)c1 | 50% (active)
44 | CCc1ccc(C2=CC(=O)CC(C)(C)C2=O)cc1 | -8.28%
45 | COc1cc(SC#N)ccc1N=Cc1c(C)[nH]n(-c2ccc(C)cc2)c1=O | 87.5% (active)
46 | COc1ccc(C2CC(=O)Oc3ccc(C(C)(C)C)cc32)cc1 (centres undefined) | 52.5% (active)

Row | SMILES | inhibition
47 | COC(=O)c1ccc2nc(-c3cccc(Br)c3)c(Cc3ccc(OC)cc3C)n2c1 | -4.86%
48 | Cc1ccc(NC(=O)N2c3ccccc3SC2c2ccco2)c(C)c1 (centres undefined) | -10.8%
49 | COc1ccccc1N1CCN(C(=O)Cn2nnc(-c3cccs3)n2)CC1 | 2.09%
50 | O=C(O)c1ccc(NC(=O)c2ccc(COc3ccc(Cl)cc3)o2)cc1 | 34.7%
51 | OC(CCl)CCl | -9.09%
52 | O=C(c1ccco1)N1CCN(C(=O)C2CCCN(S(=O)(=O)c3cccc4nsnc34)C2)CC1 (centres undefined) | 8.68%
53 | O=[N+]([O-])c1cc([N+](=O)[O-])c2cccnc2c1O | 2.43%
54 | CCC(C(=O)Nc1ccc(C(C)C)cc1)c1ccccc1 (centres undefined) | 83.9% (active)
55 | COc1ccc(CN(CC(=O)NC2CCCC2)C(=O)CCC(=O)Nc2cc(C)on2)cc1 | -2.7%
56 | CCOc1cc(C(=O)N2CCc3cc(OC)c(OC)cc3C2)ccc1OC(F)F | -21.9%
57 | CCCNC(=O)C1(C)CCN(Cc2csc(-c3ccc(Cl)cc3)n2)C1 (centres undefined) | -5.66%
58 | Cc1ccccc1S(=O)(=O)N1[C@@H](c2cccc(Cl)c2)C(C(=O)OC(C)(C)C)=CC[C@H]1c1ccc(Cl)cc1 | -16.6%
59 | COc1ccc(CCNC2=C(Cl)C(=O)N(Cc3ccccc3)C2=O)cc1OC | 63% (active)
60 | NC(=O)c1oc2ccccc2c1NC(=O)Cc1ccccc1 | 7.4%
61 | O=C(NNC(=O)c1ccccc1O)c1ccccc1O | -13.5%
62 | C=CCNC(=S)N1CCc2[nH]c3ccccc3c2C1 | -0.9%
63 | COc1ccccc1NC(=O)/C=C/C(N)=O | -1.16%
64 | CN1CCN(c2ccc3c(c2)OC[C@H](Cc2ccccc2)NS3(=O)=O)CC1 | -0.38%
65 | CC(NCC(=O)Nc1cc(Cl)cc(Cl)c1)c1ccccc1 (centres undefined) | 3.33%
66 | C=CCC[C@H](Cc1ccc(F)cc1)C(=O)OC[C@H](C)NC(=O)[C@H](CC=C)CC(=O)N(CCO)Cc1ccccc1 | 55.4% (active)
67 | O=C(COC(=O)c1c2c(nc3ccccc13)CCCC2)c1ccc(Br)s1 | 49% (active)
68 | O=C(Nn1c(-c2ccc(Cl)cc2)nc2ccccc2c1=O)c1cccnc1Cl | 15.6%
69 | CCCNC(=O)C1CC(=O)N(c2ccc(OCC(=O)Nc3cccc(C)c3C)cc2)C1 (centres undefined) | -17.9%

Row | SMILES | inhibition
70 | Cc1ccccc1C(=O)N[C@H](C(=O)N1CCC[C@H]1C(=O)NCc1ccccc1)C(C)C | 14.4%
71 | O=C(OCC(=O)N(CCc1ccccc1)Cc1ccccc1)c1ccccc1[N+](=O)[O-] | 71.1% (active)
72 | CCCc1cc(C(=O)Nc2ccc(Cl)cn2)cs1 | -47.4%
73 | CC(=O)C1=C(C)N(Cc2ccc(Cl)cc2)C(=S)NC1c1ccc(F)cc1 (centres undefined) | 28.2%
74 | CCCCCCN1CCN(C2CN(Cc3cn(Cc4ccc(F)cc4)nn3)S(=O)(=O)C2)CC1 (centres undefined) | -26.8%
75 | O=C1NC[C@H](Cc2ccc(O)cc2)N(C[C@H]2CCCN2C[C@H](Cc2ccccc2)N2C[C@H](Cc3ccccc3)N(CCc3ccccc3)C(=O)C2=O)C1=O | -19.2%
76 | CCOC(=O)N1CCC(=NNC(N)=O)CC1 | 5.25%
77 | CCN1CCN(c2nc(Nc3cc(OC)ccc3OC)nc(Nc3cc(OC)ccc3OC)n2)CC1 | -14.1%
78 | COc1ccc(N2c3ccccc3CN(Cc3ccccc3)[C@@H](C)[C@H]2Cc2ccc(-c3ccccc3)cc2)cc1 | -11.9%
79 | COc1ccc(S(=O)(=O)N(CC(=O)NCc2ccco2)c2ccc(F)cc2)cc1 | 57.5% (active)
80 | FC(F)(F)c1cccc(-c2nc3ccccc3n2C(c2ccccc2)c2nc3ccccc3[nH]2)c1 (centres undefined) | 18.4%
81 | O=C1[C@H]2[C@@H](c3ccc(C(F)(F)F)cc3)N[C@]3(CCCN(Cc4ccc(Br)cc4)C3=O)[C@H]2C(=O)N1Cc1ccccc1 | -23.7%
82 | O=C(CCl)Nc1ccc(Sc2ccc(NC(=O)CCl)cc2)cc1 | 21.9%
83 | COc1ccc(NC(=O)C2CCCN(S(=O)(=O)c3cccc4cccnc34)C2)cc1OC (centres undefined) | 66.5% (active)
84 | COc1cccc(-c2nnc(N(C)C(=O)c3ccno3)s2)c1 | 8.59%
85 | Cc1ccc(C)c(S(=O)(=O)N2CCN(c3ncnc4sccc34)CC2)c1 | 65.3% (active)
86 | O=C(c1cc(-c2ccc(Cl)s2)nc2ccccc12)N1CCOCC1 | 23.2%
87 | Cc1cc(C)c2cc(C#N)c(N3CCNCC3)nc2c1 | 76.6% (active)
88 | O=C(NCCN1C(=O)S/C(=C\c2cccnc2)C1=O)c1cccc(OC(F)F)c1 | 7.53%
89 | CC/C(=N/Nc1ccccc1)c1cnnc(SC)n1 | 74.9% (active)
